This is a sample that favours compounds with a hit; in the whole collection about 9.3% have one here.
D1 mod = allosterically modulates the human D1 dopamine receptor; HEK293 D1, CRE-luciferase, dopamine EC30 potentiation; actives deviate in either direction; B-score at 10 µM; 5.9% of 58,000 active; AID 641;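 active = luminescence count or its row- and column-corrected plate score outside the 99.7% band of the plate's sample wells, on either side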
Target sequence (P21728 whole entry, looked up): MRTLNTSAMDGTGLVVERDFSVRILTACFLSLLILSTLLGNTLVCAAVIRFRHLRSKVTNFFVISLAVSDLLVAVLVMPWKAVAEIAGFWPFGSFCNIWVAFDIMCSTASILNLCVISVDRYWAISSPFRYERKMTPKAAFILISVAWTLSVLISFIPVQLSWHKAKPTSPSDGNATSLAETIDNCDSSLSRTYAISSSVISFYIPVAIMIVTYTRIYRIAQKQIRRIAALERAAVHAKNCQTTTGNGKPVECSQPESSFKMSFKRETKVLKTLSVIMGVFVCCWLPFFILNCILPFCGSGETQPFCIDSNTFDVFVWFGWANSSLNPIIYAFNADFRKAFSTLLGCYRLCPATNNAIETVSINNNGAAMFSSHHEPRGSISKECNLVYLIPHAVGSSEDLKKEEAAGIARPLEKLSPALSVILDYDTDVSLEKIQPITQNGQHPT
DAT uptake mod = modulates human dopamine transporter uptake under cocaine | LLC-PK1 hDAT cells, [14C]-dopamine uptake with cocaine IC80; actives deviate in either direction | B-score at 10 µM | 1.3% of 110,000 active | AID 449768;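 active = Z score or B-score, a plate-position-corrected score, falls beyond the plate's 99.7% confidence bounds, in either direction; inactive = both scores lie inside the 99.7% bounds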
PostGolgi ctrl = inhibits growth of the yeast control strain; efflux-deficient yeast background strain, growth absorbance A615, 16 h; inhibition, % at 10 µM; 5% of 98,000 active; AID 738
Ecoli WT expand = E. coli BW25113 growth inhibition, expanded screen; 0.15% of 98,000 active; AID 710; growth inhibition, % at 100 µM; OD600 absorbance;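 active = growth inhibition above about 50% at one test dose, limit read from the data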;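 note: growth measured after 20 h incubation at 37 °C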
Ecoli tolC = growth inhibitors of E. coli BW25113 tolC mutant; growth inhibition, % at 10 µM (by protocol); OD615; 2.2% of 65,000 active;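 active = growth inhibition at or above a cutoff equal to the mean over every tested compound plus 3 SD, cut at about 60% in these data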;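 note: growth measured after 20 h incubation at 37 °C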
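Test system: E. coli BW25113 ΔtolC::kan bacteria; incubation: 37 °C, 20 h exposure; medium: LB broth supplemented with 50 µg/mL kanamycin; read-out basis: percent growth inhibition; signal: A615 absorbance measurement; compound: 10 µM final, single dose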
PostGolgi yeast = growth inhibition of a yeast mutant, post-Golgi transport screen | post-Golgi transport phenotypic cell assay | inhibition, % at 10 µM | 0.9% of 98,000 active;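 note: yeast cells grown in 1536-well plates; yeast grown about 18 h at 30C before absorbance read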
Of the large screens only hits and unclear results are named; the others gave an inactive call. Cut-off read from the data, not from the text of the source, unless noted: active = inhibition above about 30%; inactive = the rest.

O=C1CN(C(=O)c2cc(Br)c(Br)s2)c2ccccc2N1	PostGolgi ctrl 37 (no result: D1 mod, Ecoli tolC)
COc1cc(/C=C2/N=C(c3ccccc3)OC2=O)c(F)cc1OCc1ccccc1	none (no result: D1 mod, PostGolgi ctrl, Ecoli WT expand, Ecoli tolC, PostGolgi yeast)
Cc1ccccc1-c1cc(-c2ccccc2O)n[nH]1	PostGolgi ctrl 52.1, Ecoli tolC 100.0
O=C(CSc1ccc(Cl)cc1)N1CCN(c2ccc(Cl)cc2[N+](=O)[O-])CC1	PostGolgi ctrl 72 (no result: D1 mod, Ecoli tolC)
CN(C)c1ncc(S(=O)(=O)c2ccc(Cl)cc2)c(-c2ccccc2)n1	none (no result: D1 mod, Ecoli tolC)
O=c1c2cc(Br)ccc2nc(-c2cccc(C(F)(F)F)c2)n1O	Ecoli WT expand 63 (no result: D1 mod, Ecoli tolC)
CC1=C2C(CCS2(=O)=O)CC2(C1)C(=O)OC(C)(C)OC2=O (configuration not stated)	none (no result: DAT uptake mod)
C=CCO/N=C(/C)c1c(O)c(CC)c(-c2ccccc2)n(-c2ccccc2)c1=O	DAT uptake mod 2.9 (no result: D1 mod, PostGolgi ctrl, Ecoli WT expand, Ecoli tolC, PostGolgi yeast)
CCC(C)c1ccccc1NC(=O)c1cccnc1 (configuration not stated)	PostGolgi ctrl 51.6
CC1(C)CC(=O)C2=C(C1)Oc1ncn(CCO)c(=N)c1C2c1ccccc1 (configuration not stated)	PostGolgi ctrl 31
Cn1c(=O)[nH]c(=O)c2c1nc(N1CCN(c3cccc(Cl)c3)CC1)n2CCCc1ccccc1	none
CCCN(CCC)C(=O)CC(c1ccccc1)c1cc(C)ccc1O (configuration not stated)	DAT uptake mod 2.5 (no result: D1 mod, Ecoli tolC)
Cc1cc(Br)cc2c(C(=O)Nc3c(C)n(C)n(-c4ccccc4)c3=O)cc(-c3cccs3)nc12	PostGolgi ctrl 39 (no result: D1 mod, Ecoli tolC)
Oc1ccc(Cl)cc1-c1cc(-c2ccccc2)n[nH]1	PostGolgi ctrl 64.6, Ecoli tolC 100.0
Cc1cc(C(=O)CSc2nc3ccc(Cl)cc3[nH]2)c(C)n1C	PostGolgi ctrl 84.4, PostGolgi yeast 55.2
O=C(CCc1ccc(Oc2cc([N+](=O)[O-])cc([N+](=O)[O-])c2)cc1)N1CCCCC1	none (no result: D1 mod, Ecoli tolC)
Cc1nc(Nc2ccccc2)[nH]c(=O)c1CCC(C)C	none
O=C(OCc1cnc(Cl)s1)c1ccccc1Cl	none (no result: D1 mod, Ecoli tolC)
O=C(OCn1ncc(Br)c(Br)c1=O)c1ccc(F)cc1	PostGolgi ctrl 46.3, PostGolgi yeast 106.7 (no result: D1 mod, Ecoli tolC)
CCN(CC)S(=O)(=O)c1cccc(C(=O)N[C@H](C(=O)NCc2ccc(Cl)cc2)C(C)C)c1	none (no result: D1 mod, Ecoli tolC)
O=C1C(C=NCc2ccncc2)=C(O)c2ccccc21	none (no result: D1 mod, Ecoli tolC)
Cc1cc(C)nc(NC(=O)CSc2nc3cc(Cl)ccc3s2)n1	PostGolgi ctrl 36 (no result: D1 mod, Ecoli tolC)
C=CCn1c2ccccc2c2nnc(SCc3ccc4nonc4c3)nc21	none
O=[N+]([O-])c1ccc(OC/C=C2\Oc3ccc([N+](=O)[O-])cc3C2N2CCOCC2)cc1 (configuration not stated)	PostGolgi ctrl 35 (no result: D1 mod, Ecoli tolC)
CC1(C)NC(=O)N(CCCOc2ccc(Br)cc2Cl)C1=O	none
N#CC(c1ccc(Cl)cc1)c1ccc2c(C(F)(F)F)cc(C(F)(F)F)nc2n1 (configuration not stated)	DAT uptake mod -3.7, PostGolgi ctrl 91, PostGolgi yeast 82 (no result: D1 mod, Ecoli tolC)
COc1cccc(SCc2noc(C(=O)NCCC(C)C)c2C(=O)NCCC(C)C)c1	none (no result: D1 mod, PostGolgi ctrl, Ecoli WT expand, Ecoli tolC, PostGolgi yeast)
COc1ccc(-c2nc(N3CCOCC3)nc3nn4c(C)c(CCC(=O)O)c(C)nc4c23)cc1	none (no result: DAT uptake mod, PostGolgi ctrl, Ecoli WT expand, PostGolgi yeast)
CC(C)(C)n1nc(-c2ccc(Cl)cc2)c2c(N)ncnc21	PostGolgi ctrl 65 (no result: D1 mod, Ecoli tolC)
CC(Oc1ccc(Cl)cc1Cl)C(=O)Nc1ccc(N2CCN(C)CC2)cc1 (configuration not stated)	D1 mod -4.8
Cc1cc2nc(N)sc2cc1[N+](=O)[O-]	none (no result: D1 mod, Ecoli tolC)
O=c1nc2c(-c3ccccc3F)n[nH]n2c2ccccc12	none
CC(C)OCCCNc1ncnc2c1[nH]c1ccccc12	Ecoli tolC 100
Cc1nc(SC2CC(=O)N(c3ccc([N+](=O)[O-])cc3)C2=O)nc2c1CCCC2 (configuration not stated)	none (no result: D1 mod, Ecoli tolC)
CCC(C)(C)c1nnc(NC(=O)c2ccc([N+](=O)[O-])cc2)s1	none (no result: D1 mod, Ecoli tolC)
Oc1c(C(c2ccccc2)N2CCc3ccccc3C2)sc2ncnn12 (configuration not stated)	none
COc1ccc(C2NC3=C(CCCC3)C(C#N)(C#N)C2(C#N)C#N)cc1 (configuration not stated)	none
Cc1sc2nc(SCC(=O)C(C)(C)C)n(Cc3ccco3)c(=O)c2c1C	PostGolgi ctrl 39.2 (no result: D1 mod, Ecoli tolC)
COc1cc(S(=O)(=O)N2CCN(C(=O)c3ccccc3F)CC2)c(OC)cc1NC(C)=O	none
Cc1c(C(N)=O)sc2ncn(CC(=O)N3CCC(C)CC3)c(=O)c12	none (no result: D1 mod, Ecoli tolC)
NC(=O)[C@@H]1CCCNc2c(I)cc([N+](=O)[O-])cc2C(=O)N[C@@H](CO)C(=O)NCC(=O)N1	none (no result: D1 mod, PostGolgi ctrl, Ecoli WT expand, Ecoli tolC, PostGolgi yeast)

High-throughput results deposited in PubChem by several laboratories.
